Experimental data: ChEMBL document CHEMBL3588831, “Synthesis and in Vivo Evaluation of [123I]Melanin-Targeted Agents” (J Med Chem, 2015)

Test system: Mus musculus
Assay: Biodistribution in eyes of C57BL/6J mouse bearing mouse B16F0 cells at 0.37 to 1.85 MBq, iv after 1 hr by gamma counting method
Format: ADME, organism-based, Eye
Settings: in vivo; call rule not given here
Method in brief: (§1)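 Female C57BL/6J mice (5−6 weeks), s.c. inoculated on left flank with 3 × 10^5 B16F0 cells in Ca2+/Mg2+-free PBS, used 11 days later (tumors 2−12 mm). Radiotracer given via tail vein in 100 μL (~0.37 MBq for 1−24 h, 1.85 MBq for 48 h). Organs dissected, weighed, γ-counted, decay corrected. Expressed as % ID/g against injected-dose dilutions. Mean ± SEM, n = 5.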

Drug uptake [% ID/g]	SMILES
32	O=C(c1ccc2cccnc2n1)N1CCN(Cc2ccc([123I])cc2)CC1

Test system: Mus musculus
Assay: Biodistribution in tumor of C57BL/6J mouse bearing mouse B16F0 cells at 0.37 to 1.85 MBq, iv after 16 hrs by gamma counting method
Format: ADME, organism-based
Settings: in vivo
Method in brief: as §1

Drug uptake [% ID/g]	SMILES
18.4	O=C(c1ccc2cccnc2n1)N1CCN(Cc2ccc([123I])cc2)CC1

Test system: Liver
Assay: Biodistribution in liver of C57BL/6J mouse bearing mouse B16F0 cells at 0.37 to 1.85 MBq, iv after 24 hrs by gamma counting method
Format: ADME, organism-based
Settings: in vivo
Method in brief: as §1

Drug uptake [% ID/g]	SMILES
1.8	O=C(c1ccc2cccnc2n1)N1CCN(Cc2ccc([123I])cc2)CC1

Test system: Spleen
Assay: Biodistribution in spleen of C57BL/6J mouse bearing mouse B16F0 cells at 0.37 to 1.85 MBq, iv after 16 hrs by gamma counting method
Format: ADME, organism-based
Settings: in vivo
Method in brief: as §1

Drug uptake [% ID/g]	SMILES
0.8	O=C(c1ccc2cccnc2n1)N1CCN(Cc2ccc([123I])cc2)CC1

Test system: Mus musculus
Assay: Biodistribution in eyes of C57BL/6J mouse bearing mouse B16F0 cells at 0.37 to 1.85 MBq, iv after 24 hrs by gamma counting method
Format: ADME, organism-based, Eye
Settings: in vivo
Method in brief: as §1

Drug uptake [% ID/g]	SMILES
35.1	O=C(c1ccc2cccnc2n1)N1CCN(Cc2ccc([123I])cc2)CC1

Test system: Liver
Assay: Biodistribution in liver of C57BL/6J mouse bearing mouse B16F0 cells at 0.37 to 1.85 MBq, iv after 6 hrs by gamma counting method
Format: ADME, organism-based
Settings: in vivo
Method in brief: as §1

Drug uptake [% ID/g]	SMILES
10.1	O=C(c1ccc2cccnc2n1)N1CCN(Cc2ccc([123I])cc2)CC1

Test system: Kidney
Assay: Biodistribution in kidney of C57BL/6J mouse bearing mouse B16F0 cells at 0.37 to 1.85 MBq, iv after 6 hrs by gamma counting method
Format: ADME, organism-based
Settings: in vivo
Method in brief: as §1

Drug uptake [% ID/g]	SMILES
5.2	O=C(c1ccc2cccnc2n1)N1CCN(Cc2ccc([123I])cc2)CC1

Test system: Mus musculus
Assay: Biodistribution in large gastrointestinal tract of C57BL/6J mouse bearing mouse B16F0 cells at 0.37 to 1.85 MBq, iv after 3 hrs by gamma counting method
Format: ADME, organism-based, Large intestine
Settings: in vivo
Method in brief: as §1

Drug uptake [% ID/g]	SMILES
11.9	O=C(c1ccc2cccnc2n1)N1CCN(Cc2ccc([123I])cc2)CC1

Test system: Liver
Assay: Biodistribution in liver of C57BL/6J mouse bearing mouse B16F0 cells at 0.37 to 1.85 MBq, iv after 48 hrs by gamma counting method
Format: ADME, organism-based
Settings: in vivo
Method in brief: as §1

Drug uptake [% ID/g]	SMILES
0.7	O=C(c1ccc2cccnc2n1)N1CCN(Cc2ccc([123I])cc2)CC1

Test system: not listed separately
Assay: Ratio of AUC in tumor to thyroid gland of C57BL/6J mouse bearing mouse B16F0 cells at 0.37 to 1.85 MBq, iv by gamma counting method
Format: ADME, organism-based
Settings: in vivo
Method in brief: (§2)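 Biodistribution in B16F0-bearing C57BL/6J mice given i.v. tail-vein tracer (~0.37 MBq for 1–24 h, 1.85 MBq for 48 h). Sacrifice at 1, 3, 6, 16, 24 and 48 h, then organs dissected, weighed and γ-counted as decay-corrected % ID/g. Tumor AUC divided by each organ AUC; mean of ratios ± SEM, n = 5.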

Ratio	SMILES
5	O=C(c1ccc2cccnc2n1)N1CCN(Cc2ccc([123I])cc2)CC1

Test system: Mus musculus
Assay: Biodistribution in tumor of C57BL/6J mouse bearing mouse B16F0 cells at 0.37 to 1.85 MBq, iv after 3 hrs by gamma counting method
Format: ADME, organism-based
Settings: in vivo
Method in brief: as §1

Drug uptake [% ID/g]	SMILES
20	O=C(c1ccc2cccnc2n1)N1CCN(Cc2ccc([123I])cc2)CC1

Test system: Brain
Assay: Drug distribution in brain of C57BL/6J mouse bearing mouse B16F0 cells at 18 to 20 MBq, iv measured over 72 hrs by SPECT imaging study
Format: ADME, organism-based
Settings: in vivo
Method in brief: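 Female C57BL/6J mice bearing s.c. B16F0 tumors (11 days growth) received 18−20 MBq in 100 μL via lateral tail vein (n = 3). Isoflurane anesthesia (5% induction, 2−2.5% maintenance) on a 37 °C heating pad. Planar γ-camera imaging at 10−60 min (5 min frames), 3 and 6 h, 24, 48 and 72 h. Radioactivity localization assessed visually.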

Drug uptake	SMILES
Not Active	O=C(c1ccc2cccnc2n1)N1CCN(Cc2ccc([123I])cc2)CC1

Test system: Mus musculus
Assay: Biodistribution in small gastrointestinal tract of C57BL/6J mouse bearing mouse B16F0 cells at 0.37 to 1.85 MBq, iv after 1 hr by gamma counting method
Format: ADME, organism-based, Small intestine
Settings: in vivo
Method in brief: as §1

Drug uptake [% ID/g]	SMILES
14.4	O=C(c1ccc2cccnc2n1)N1CCN(Cc2ccc([123I])cc2)CC1

Test system: Mus musculus
Assay: Biodistribution in tumor of C57BL/6J mouse bearing mouse B16F0 cells at 0.37 to 1.85 MBq, iv after 48 hrs by gamma counting method
Format: ADME, organism-based
Settings: in vivo
Method in brief: as §1

Drug uptake [% ID/g]	SMILES
13.1	O=C(c1ccc2cccnc2n1)N1CCN(Cc2ccc([123I])cc2)CC1

Test system: Mus musculus
Assay: Biodistribution in small gastrointestinal tract of C57BL/6J mouse bearing mouse B16F0 cells at 0.37 to 1.85 MBq, iv after 3 hrs by gamma counting method
Format: ADME, organism-based, Small intestine
Settings: in vivo
Method in brief: as §1

Drug uptake [% ID/g]	SMILES
14.1	O=C(c1ccc2cccnc2n1)N1CCN(Cc2ccc([123I])cc2)CC1

Test system: Mus musculus
Assay: Biodistribution in eyes of C57BL/6J mouse bearing mouse B16F0 cells at 0.37 to 1.85 MBq, iv after 16 hrs by gamma counting method
Format: ADME, organism-based, Eye
Settings: in vivo
Method in brief: as §1

Drug uptake [% ID/g]	SMILES
32.9	O=C(c1ccc2cccnc2n1)N1CCN(Cc2ccc([123I])cc2)CC1

Test system: Mus musculus
Assay: Biodistribution in thyroid gland of C57BL/6J mouse bearing mouse B16F0 cells at 0.37 to 1.85 MBq, iv after 1 hr by gamma counting method
Format: ADME, organism-based
Settings: in vivo
Method in brief: as §1

Drug uptake [% ID/g]	SMILES
2.3	O=C(c1ccc2cccnc2n1)N1CCN(Cc2ccc([123I])cc2)CC1

Test system: Spleen
Assay: Biodistribution in spleen of C57BL/6J mouse bearing mouse B16F0 cells at 0.37 to 1.85 MBq, iv after 6 hrs by gamma counting method
Format: ADME, organism-based
Settings: in vivo
Method in brief: as §1

Drug uptake [% ID/g]	SMILES
2.1	O=C(c1ccc2cccnc2n1)N1CCN(Cc2ccc([123I])cc2)CC1

Test system: Spleen
Assay: Biodistribution in spleen of C57BL/6J mouse bearing mouse B16F0 cells at 0.37 to 1.85 MBq, iv after 48 hrs by gamma counting method
Format: ADME, organism-based
Settings: in vivo
Method in brief: as §1

Drug uptake [% ID/g]	SMILES
0.2	O=C(c1ccc2cccnc2n1)N1CCN(Cc2ccc([123I])cc2)CC1

Test system: Liver
Assay: Biodistribution in liver of C57BL/6J mouse bearing mouse B16F0 cells at 0.37 to 1.85 MBq, iv after 3 hrs by gamma counting method
Format: ADME, organism-based
Settings: in vivo
Method in brief: as §1

Drug uptake [% ID/g]	SMILES
13.4	O=C(c1ccc2cccnc2n1)N1CCN(Cc2ccc([123I])cc2)CC1

Test system: Mus musculus
Assay: Biodistribution in large gastrointestinal tract of C57BL/6J mouse bearing mouse B16F0 cells at 0.37 to 1.85 MBq, iv after 6 hrs by gamma counting method
Format: ADME, organism-based
Settings: in vivo
Method in brief: as §1

Drug uptake [% ID/g]	SMILES
18.6	O=C(c1ccc2cccnc2n1)N1CCN(Cc2ccc([123I])cc2)CC1

Test system: Mus musculus
Assay: Whole body clearance in C57BL/6J mouse bearing mouse B16F0 cells at 0.37 to 1.85 MBq, iv after 16 hrs by gamma counting method
Format: ADME, organism-based
Settings: in vivo

CL [%]	SMILES
> 98	O=C(c1ccc2cccnc2n1)N1CCN(Cc2ccc([123I])cc2)CC1

Test system: Mus musculus
Assay: Biodistribution in large gastrointestinal tract of C57BL/6J mouse bearing mouse B16F0 cells at 0.37 to 1.85 MBq, iv after 16 hrs by gamma counting method
Format: ADME, organism-based, Large intestine
Settings: in vivo
Method in brief: as §1

Drug uptake [% ID/g]	SMILES
1.8	O=C(c1ccc2cccnc2n1)N1CCN(Cc2ccc([123I])cc2)CC1

Test system: Mus musculus
Assay: Biodistribution in tumor of C57BL/6J mouse bearing mouse B16F0 cells at 0.37 to 1.85 MBq, iv after 6 hrs by gamma counting method
Format: ADME, organism-based
Settings: in vivo
Method in brief: as §1

Drug uptake [% ID/g]	SMILES
19.4	O=C(c1ccc2cccnc2n1)N1CCN(Cc2ccc([123I])cc2)CC1

Test system: not listed separately
Assay: Ratio of AUC in tumor to eyes of C57BL/6J mouse bearing mouse B16F0 cells at 0.37 to 1.85 MBq, iv by gamma counting method
Format: ADME, organism-based
Settings: in vivo
Method in brief: as §2

Ratio	SMILES
0.47	O=C(c1ccc2cccnc2n1)N1CCN(Cc2ccc([123I])cc2)CC1

Test system: Mus musculus
Assay: Biodistribution in large gastrointestinal tract of C57BL/6J mouse bearing mouse B16F0 cells at 0.37 to 1.85 MBq, iv after 1 hr by gamma counting method
Format: ADME, organism-based, Large intestine
Settings: in vivo
Method in brief: as §1

Drug uptake [% ID/g]	SMILES
3.2	O=C(c1ccc2cccnc2n1)N1CCN(Cc2ccc([123I])cc2)CC1

Test system: Spleen
Assay: Biodistribution in spleen of C57BL/6J mouse bearing mouse B16F0 cells at 0.37 to 1.85 MBq, iv after 3 hrs by gamma counting method
Format: ADME, organism-based
Settings: in vivo
Method in brief: as §1

Drug uptake [% ID/g]	SMILES
2.3	O=C(c1ccc2cccnc2n1)N1CCN(Cc2ccc([123I])cc2)CC1

Test system: Liver
Assay: Biodistribution in liver of C57BL/6J mouse bearing mouse B16F0 cells at 0.37 to 1.85 MBq, iv after 1 hr by gamma counting method
Format: ADME, organism-based
Settings: in vivo
Method in brief: as §1

Drug uptake [% ID/g]	SMILES
15.9	O=C(c1ccc2cccnc2n1)N1CCN(Cc2ccc([123I])cc2)CC1

Test system: not listed separately
Assay: Stability in urine of C57BL/6J mouse bearing mouse B16F0 cells assessed as drug degradation at 0.37 to 1.85 MBq, iv after 24 hrs by radio-HPLC and radio-TLC method
Format: ADME, organism-based
Settings: in vivo, in the assay text read “20 MBq” for “0.37 to 1.85 MBq”
Method in brief: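 Tumor-bearing C57BL/6J mice were sampled 3 and 24 h after i.v. tracer. Tissue was sonicated in CH3CN/water (3:2) with cold iodo standard and KI, then centrifuged. Urine was diluted and spiked; plasma was spiked, with CH3CN precipitation for TLC. Intact fraction came from silica radio-TLC (spot matching standard Rf) and radio-HPLC with precolumn/C18 column switching.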

Stability	SMILES
Unstable	O=C(c1ccc2cccnc2n1)N1CCN(Cc2ccc([123I])cc2)CC1
